Measured values taken from ChEMBL document CHEMBL5149991 (J Med Chem, 2021).

Experiments:
D(1A) dopamine receptor = D(1A) dopamine receptor (Homo sapiens, UniProt P21728); assay: Displacement of [3H]SCH23390 from human D1 receptor stably expressed in HEK293T cells co-expressing luciferase and CEK incubated for 60 mins by scintillation counting analysis; assay type: cell-based
[1] = biological target: T1, Alpha-2A adrenergic receptor (Homo sapiens, UniProt P08913); assay: Displacement of [3H]RX821002 from human alpha-2A adrenergic receptor […] in HEK293T cell membrane incubated for 2 hrs by scintillation counting analysis; assay type: cell membranes
T1 sequence (P08913 whole entry): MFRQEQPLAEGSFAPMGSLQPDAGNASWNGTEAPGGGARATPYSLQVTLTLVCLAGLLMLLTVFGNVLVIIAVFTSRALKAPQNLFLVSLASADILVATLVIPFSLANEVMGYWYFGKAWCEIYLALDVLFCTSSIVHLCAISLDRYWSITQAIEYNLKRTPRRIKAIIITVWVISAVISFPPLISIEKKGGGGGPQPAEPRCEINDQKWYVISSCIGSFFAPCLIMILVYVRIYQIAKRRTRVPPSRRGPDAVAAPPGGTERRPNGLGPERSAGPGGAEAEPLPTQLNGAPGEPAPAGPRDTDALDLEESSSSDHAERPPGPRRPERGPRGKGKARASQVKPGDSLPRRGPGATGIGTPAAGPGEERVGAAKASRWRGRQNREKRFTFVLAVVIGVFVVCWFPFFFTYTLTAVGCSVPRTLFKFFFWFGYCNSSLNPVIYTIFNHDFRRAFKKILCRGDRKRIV
Summary of the method: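 Transiently transfected HEK293T membranes in 50 mM Tris, pH 7.4. α2A: 10 μg/well, 0.5 nM [3H]RX821002, nonspecific with 10 μM RX821002. μOR: 6 μg/well, 0.3 nM [3H]diprenorphine, nonspecific with 10 μM naloxone. Ki from IC50 by Cheng–Prusoff.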

D(1B) dopamine receptor = D(1B) dopamine receptor (Homo sapiens, UniProt P21918); assay: Displacement of [3H]SCH23390 from human D5 receptor stably expressed in HEK293T cells co-expressing luciferase and CEK incubated for 60 mins by scintillation counting analysis; assay type: cell-based
D(1B) dopamine receptor, sequence (P21918 whole entry): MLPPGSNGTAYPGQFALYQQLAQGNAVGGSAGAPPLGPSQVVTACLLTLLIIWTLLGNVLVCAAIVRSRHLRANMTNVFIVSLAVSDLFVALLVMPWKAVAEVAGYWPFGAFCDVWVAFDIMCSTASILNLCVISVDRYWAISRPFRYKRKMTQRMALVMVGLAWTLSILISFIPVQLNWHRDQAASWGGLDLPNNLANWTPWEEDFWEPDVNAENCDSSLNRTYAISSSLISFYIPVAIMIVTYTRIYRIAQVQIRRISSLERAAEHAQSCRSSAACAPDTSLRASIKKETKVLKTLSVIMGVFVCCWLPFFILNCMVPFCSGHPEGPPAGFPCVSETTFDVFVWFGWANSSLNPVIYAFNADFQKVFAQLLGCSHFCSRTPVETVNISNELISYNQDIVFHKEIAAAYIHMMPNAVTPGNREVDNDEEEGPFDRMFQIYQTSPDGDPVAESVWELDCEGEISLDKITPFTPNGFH

D(2) dopamine receptor [2] = biological target: T2, D(2) dopamine receptor (Homo sapiens, UniProt P14416); assay: Displacement of [3H]N-methylspiperone from human D2 long receptor stably expressed in HEK293T cells co-expressing luciferase and CEK incubated for 140 mins by radioligand competition binding based assay; assay type: cell-based
T2 sequence (P14416 whole entry): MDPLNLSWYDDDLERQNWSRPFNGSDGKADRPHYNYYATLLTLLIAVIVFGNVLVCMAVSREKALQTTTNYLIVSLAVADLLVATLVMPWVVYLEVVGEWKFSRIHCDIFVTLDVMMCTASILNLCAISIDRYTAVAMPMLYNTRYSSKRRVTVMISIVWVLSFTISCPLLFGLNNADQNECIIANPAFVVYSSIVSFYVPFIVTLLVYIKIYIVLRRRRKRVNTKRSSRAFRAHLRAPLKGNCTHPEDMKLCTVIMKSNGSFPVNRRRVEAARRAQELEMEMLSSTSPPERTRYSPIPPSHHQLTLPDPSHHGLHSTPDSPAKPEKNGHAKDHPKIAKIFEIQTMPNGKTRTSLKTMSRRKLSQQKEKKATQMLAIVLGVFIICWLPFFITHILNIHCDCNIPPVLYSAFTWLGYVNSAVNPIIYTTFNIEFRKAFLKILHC

Histamine H1 receptor = Histamine H1 receptor (Homo sapiens, UniProt P35367)
Histamine H1 receptor, sequence (P35367 whole entry): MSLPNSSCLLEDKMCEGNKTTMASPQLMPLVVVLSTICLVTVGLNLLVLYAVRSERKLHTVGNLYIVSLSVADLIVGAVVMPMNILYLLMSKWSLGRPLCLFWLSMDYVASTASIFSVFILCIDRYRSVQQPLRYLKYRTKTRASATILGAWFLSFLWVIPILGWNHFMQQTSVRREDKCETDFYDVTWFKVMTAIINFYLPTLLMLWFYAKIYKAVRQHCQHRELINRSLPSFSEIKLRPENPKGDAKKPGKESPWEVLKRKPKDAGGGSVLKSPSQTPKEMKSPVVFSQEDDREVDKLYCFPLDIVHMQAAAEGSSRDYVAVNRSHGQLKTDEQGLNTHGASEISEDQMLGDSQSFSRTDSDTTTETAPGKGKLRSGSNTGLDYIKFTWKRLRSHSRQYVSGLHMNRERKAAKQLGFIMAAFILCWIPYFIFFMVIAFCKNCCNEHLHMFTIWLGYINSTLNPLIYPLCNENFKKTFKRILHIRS

[3] = biological target: Beta-2 adrenergic receptor (Homo sapiens, UniProt P07550); assay: Displacement of [3H]CGP12177 from human beta-2 adrenergic receptor […] in HEK293T cell membrane incubated for 2 hrs by scintillation counting analysis; assay type: cell membranes
Beta-2 adrenergic receptor, sequence (P07550 whole entry): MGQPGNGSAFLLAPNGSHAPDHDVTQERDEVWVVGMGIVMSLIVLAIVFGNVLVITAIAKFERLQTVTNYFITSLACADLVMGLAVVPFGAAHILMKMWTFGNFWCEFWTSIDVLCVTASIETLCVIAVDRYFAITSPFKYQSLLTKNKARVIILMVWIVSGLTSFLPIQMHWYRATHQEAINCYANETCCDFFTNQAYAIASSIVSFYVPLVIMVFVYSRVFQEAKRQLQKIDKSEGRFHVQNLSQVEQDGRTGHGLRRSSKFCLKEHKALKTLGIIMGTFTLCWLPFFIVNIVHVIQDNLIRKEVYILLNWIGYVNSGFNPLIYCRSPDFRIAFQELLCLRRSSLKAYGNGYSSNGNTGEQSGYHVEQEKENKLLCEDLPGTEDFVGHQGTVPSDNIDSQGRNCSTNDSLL
Summary of the method: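 Membranes of transiently transfected HEK293T cells in 25 mM HEPES, 5 mM MgCl2, 1 mM EDTA, 0.01% BSA, pH 7.4. β1 at 2 μg/well, β2 at 4 μg/well, with 0.2 nM [3H]CGP12177. Nonspecific binding with 10 μM CGP12177. IC50 converted to Ki by Cheng–Prusoff.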

Histamine H3 receptor = Histamine H3 receptor (Homo sapiens, UniProt Q9Y5N1); assay: Displacement of [3H]UR-PI294 from human histamine H3 receptor stably expressed in baculovirus infected Sf9 cell membrane co-expressing G-alphai2 and G-beta1gamma2 incubated for 60 mins by scintillation counting analysis; assay type: cell membranes
Histamine H3 receptor, sequence (Q9Y5N1 whole entry): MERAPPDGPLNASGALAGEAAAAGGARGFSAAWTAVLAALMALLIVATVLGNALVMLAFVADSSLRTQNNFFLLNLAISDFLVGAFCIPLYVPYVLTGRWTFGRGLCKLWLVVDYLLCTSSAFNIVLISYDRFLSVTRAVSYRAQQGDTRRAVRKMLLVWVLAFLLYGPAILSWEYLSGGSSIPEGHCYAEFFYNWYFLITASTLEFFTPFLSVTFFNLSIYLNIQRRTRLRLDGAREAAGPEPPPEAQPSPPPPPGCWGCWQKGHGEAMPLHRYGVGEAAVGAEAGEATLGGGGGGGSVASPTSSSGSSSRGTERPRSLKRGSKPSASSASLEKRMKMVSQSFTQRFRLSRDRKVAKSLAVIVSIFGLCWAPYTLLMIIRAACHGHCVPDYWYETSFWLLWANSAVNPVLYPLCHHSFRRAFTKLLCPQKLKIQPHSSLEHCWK
Summary of the method: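 hH3R + Gαi2 + Gβ1γ2 expressed in Sf9 membranes. […] Mean ± SEM from N independent experiments in triplicate.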

Histamine H2 receptor = Histamine H2 receptor (Cavia porcellus, UniProt P47747); assay: Agonist activity at histamine H2 receptor in spontaneous beating guinea pig right atrium assessed as increase in heart beat; assay type: functional, tissue-based, Right cardiac atrium
Histamine H2 receptor, sequence (P47747 whole entry): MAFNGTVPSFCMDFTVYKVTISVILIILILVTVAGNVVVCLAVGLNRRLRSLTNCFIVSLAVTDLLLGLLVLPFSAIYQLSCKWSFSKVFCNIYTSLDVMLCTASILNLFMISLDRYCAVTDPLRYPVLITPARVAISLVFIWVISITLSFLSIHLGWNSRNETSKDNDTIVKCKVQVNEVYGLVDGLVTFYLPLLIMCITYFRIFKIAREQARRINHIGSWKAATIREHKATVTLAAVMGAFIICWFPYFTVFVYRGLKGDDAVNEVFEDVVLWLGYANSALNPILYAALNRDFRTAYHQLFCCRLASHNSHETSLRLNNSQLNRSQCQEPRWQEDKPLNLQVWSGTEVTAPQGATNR

D(2) dopamine receptor [4] = biological target: T2, D(2) dopamine receptor; assay type: functional, cell-based, HEK293T
[5] = biological target: T3, Alpha-1A adrenergic receptor (Homo sapiens, UniProt P35348); assay: Displacement of [3H]prazosin from human alpha-1A adrenergic receptor stably expressed in HEK293T cell membrane incubated for 2 hrs by scintillation counting analysis; assay type: cell membranes
T3 sequence (P35348 whole entry): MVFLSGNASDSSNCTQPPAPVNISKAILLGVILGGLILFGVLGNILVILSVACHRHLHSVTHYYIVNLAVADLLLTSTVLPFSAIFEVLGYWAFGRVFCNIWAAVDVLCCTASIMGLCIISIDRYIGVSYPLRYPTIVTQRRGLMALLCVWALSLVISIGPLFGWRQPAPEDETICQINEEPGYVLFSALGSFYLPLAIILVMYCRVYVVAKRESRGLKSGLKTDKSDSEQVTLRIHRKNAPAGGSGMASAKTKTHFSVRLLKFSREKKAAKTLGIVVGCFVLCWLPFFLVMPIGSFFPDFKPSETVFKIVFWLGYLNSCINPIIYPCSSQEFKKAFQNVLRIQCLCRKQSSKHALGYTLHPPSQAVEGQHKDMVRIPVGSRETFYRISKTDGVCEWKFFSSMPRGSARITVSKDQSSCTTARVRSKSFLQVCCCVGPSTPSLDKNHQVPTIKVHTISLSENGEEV

[6] = biological target: T4, Muscarinic acetylcholine receptor M2 (Homo sapiens, UniProt P08172); assay: Displacement of [3H]N-methylscopolamine from human muscarinic acetylcholine M2 receptor stably expressed in CHO cells by radioligand competition binding based analysis; assay type: cell-based
T4 sequence (P08172 whole entry): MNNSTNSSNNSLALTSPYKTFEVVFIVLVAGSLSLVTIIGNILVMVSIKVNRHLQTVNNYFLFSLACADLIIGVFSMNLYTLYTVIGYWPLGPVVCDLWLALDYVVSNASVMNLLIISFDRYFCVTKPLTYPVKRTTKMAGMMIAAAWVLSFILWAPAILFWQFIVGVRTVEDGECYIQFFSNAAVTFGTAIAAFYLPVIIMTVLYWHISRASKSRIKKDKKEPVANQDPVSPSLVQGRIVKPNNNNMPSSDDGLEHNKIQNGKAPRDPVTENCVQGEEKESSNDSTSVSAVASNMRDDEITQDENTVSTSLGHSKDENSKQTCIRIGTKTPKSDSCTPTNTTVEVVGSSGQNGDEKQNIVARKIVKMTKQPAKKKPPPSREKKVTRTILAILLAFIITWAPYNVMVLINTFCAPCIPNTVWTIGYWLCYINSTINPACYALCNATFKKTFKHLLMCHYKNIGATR
Summary of the method: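 Whole CHO cells stably expressing hM1–hM5, competed against [3H]N-methylscopolamine. Kd/applied concentrations in nM: M1 0.17/0.2, M2 0.10/0.2, M3 0.12/0.2, M4 0.052/0.1, M5 0.20/0.3.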

Histamine H4 receptor = Histamine H4 receptor (Homo sapiens, UniProt Q9H3N8)
Histamine H4 receptor, sequence (Q9H3N8 whole entry): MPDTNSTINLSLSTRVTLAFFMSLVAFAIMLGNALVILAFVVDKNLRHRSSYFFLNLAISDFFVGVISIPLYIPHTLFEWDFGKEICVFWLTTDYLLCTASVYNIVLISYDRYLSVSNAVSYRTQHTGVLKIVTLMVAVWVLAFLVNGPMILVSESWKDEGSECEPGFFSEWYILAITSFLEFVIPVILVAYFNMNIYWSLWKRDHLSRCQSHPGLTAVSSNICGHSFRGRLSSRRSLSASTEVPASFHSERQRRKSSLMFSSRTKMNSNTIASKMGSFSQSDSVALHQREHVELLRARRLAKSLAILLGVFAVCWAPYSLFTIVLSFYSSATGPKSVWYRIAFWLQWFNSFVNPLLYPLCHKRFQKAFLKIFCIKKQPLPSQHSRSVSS

D(1A) dopamine receptor, sequence (P21728 whole entry): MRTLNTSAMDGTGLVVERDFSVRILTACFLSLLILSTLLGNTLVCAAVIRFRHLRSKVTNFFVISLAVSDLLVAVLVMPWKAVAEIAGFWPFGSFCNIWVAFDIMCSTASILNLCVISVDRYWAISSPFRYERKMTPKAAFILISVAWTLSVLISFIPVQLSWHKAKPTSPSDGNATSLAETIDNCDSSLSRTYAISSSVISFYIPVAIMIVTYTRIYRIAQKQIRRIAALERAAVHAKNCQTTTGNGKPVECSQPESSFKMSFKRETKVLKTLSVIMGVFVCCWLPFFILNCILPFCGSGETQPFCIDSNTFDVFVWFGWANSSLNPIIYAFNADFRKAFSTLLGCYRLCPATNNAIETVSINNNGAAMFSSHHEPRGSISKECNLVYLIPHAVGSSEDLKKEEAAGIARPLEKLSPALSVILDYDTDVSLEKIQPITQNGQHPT

Structure (SMILES) | Kd (D(1A) dopamine receptor) | Ki (D(1A) dopamine receptor) | Kd [1] | pKi [1] | Kd (D(1B) dopamine receptor) | pKi (D(1B) dopamine receptor) | Ki (D(2) dopamine receptor [2]) | Kd (Histamine H1 receptor) | Ki (Histamine H1 receptor) | Kd [3] | pKi [3] | Ki (Histamine H3 receptor) | EC50 (Histamine H2 receptor) | EC50 (D(2) dopamine receptor [4]) | Kd [5] | pKi [5] | Kd [6] | Kd (Histamine H4 receptor) | Ki (Histamine H4 receptor) | Ki [6]
N/C(=N\C(=O)NCc1ccccc1)NCCCc1nnc(N)s1 | 0.23 nM | 1380 nM | 0.6 nM | 5.9 | 0.24 nM | 4.95 | 6310 nM | 4.5 nM | 5370 nM | 0.07 nM | 4.4 | > 10000 nM | 1.32 nM | > 10000 nM | 0.25 nM | 6.07 | 0.1 nM | 16 nM | > 10000 nM | –
CCCCCNC(=O)/N=C(\N)NCCCc1nnc(N)s1.O=C(O)C(F)(F)F.O=C(O)C(F)(F)F | 0.23 nM | 2450 nM | 0.6 nM | 5.31 | 0.24 nM | 4.46 | 9550 nM | 4.5 nM | 6460 nM | 0.07 nM | 4.2 | > 10000 nM | 5.62 nM | > 10000 nM | 0.25 nM | 5.45 | 0.1 nM | 16 nM | > 10000 nM | –
C[C@@H](NC(=O)/N=C(\N)NCCCc1ncn[nH]1)c1ccccc1 | 0.23 nM | 2190 nM | 0.6 nM | 6.07 | 0.24 nM | 4.62 | > 10000 nM | 4.5 nM | 7940 nM | 0.07 nM | 4.45 | > 10000 nM | 38 nM | > 10000 nM | 0.25 nM | 5.72 | 0.1 nM | 16 nM | > 10000 nM | > 10000 nM
CCCCCNC(=O)/N=C(\N)NCCCc1sc(N)nc1C | 0.23 nM | 257 nM | 0.6 nM | 6.05 | 0.24 nM | 5.4 | – | – | – | 0.07 nM | 4.93 | – | – | – | 0.25 nM | 5.69 | 0.1 nM | – | – | > 10000 nM
